This passage reports IC50, EC50 and Activity results from ChEMBL document CHEMBL1287655, “Structure-activity relationship studies of acridones as potential antipsoriatic agents. 2. Synthesis and antiproliferative activity of 10-substituted hydroxy-10H-acridin-9-ones against human keratinocyte growth” (Eur J Med Chem, 2010).

In experiment [1] the test system is HaCaT. The experiment can be described thus: Antiproliferative activity against human HaCaT cells assessed as dispersed cells after 48 hrs by phase-contrast microscopic analysis. It counts as functional, cell-based. Put shortly:
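HaCaT keratinocytes (non-transformed human line) treated for 48 h, then dispersed cells counted by phase-contrast microscopy. Inhibition = (1 − test/control) × 100, from means of test (N = 3) versus control (N = 6–8). Significance by Student's t-test (P < 0.05). IC50 obtained by nonlinear regression.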

For experiment [2], the system named is Radical scavenging activity. Nature of the experiment: Antioxidant activity assessed as DPPH free radical scavenging activity. It counts as functional. A digest of the protocol:
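Cell-free DPPH radical interaction: compound effect on DPPH absorbance read at 520 nm. Percent interaction = (1 − test absorbance/control absorbance) × 100, from mean of N = 3 versus control N = 8. EC50 is the concentration giving 50% decrease in DPPH absorbance. NDGA and α-tocopherol served as positive controls.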

The subject of experiment [3] is HaCaT. The experiment can be described thus: Cytotoxicity against human HaCaT cells assessed as LDH release at 2 uM after 4 hrs by UV method. It counts as functional. Put shortly:
(§1)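 HaCaT cells exposed to test compound for 4 h at 37 °C. Extracellular LDH activity measured by UV method with pyruvate and NADH and reported in mU/mL (N = 3, SD < 10%). Vehicle control was 0.2% DMSO in culture medium. Brij 35 with ultrasound served as positive control. Significance versus vehicle at P < 0.05.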
A general note: LDH in the medium is a marker of cell lysis.

In experiment [4] the test system is HaCaT. Nature of the experiment: Cytotoxicity against human HaCaT cells assessed as LDH release at 2 uM after 4 hrs by UV method relative to control. It counts as functional. Put shortly: as §1

pEC50, pIC50: −log10 of the molar value.

For orientation: pIC50 means −log10 of the IC50, conventionally taken in molar units. A word on the pEC50: it is −log10 of the EC50, conventionally taken in molar units.

For `COc1cc(O)c2c(=O)c3ccccc3n(C)c2c1`, the pIC50 in the experiment with HaCaT [1] was below 4.30.
Same read-out and setting: next, `CCn1c2ccccc2c(=O)c2c(O)cc(O)cc21`: below 4.30.
On to `Cn1c2ccccc2c(=O)c2c(O)cc(O)cc21`, for which the negative-log IC50 (pIC50) with HaCaT [1] was 6.22. Moreover, the negative-log EC50 (pEC50) in experiment [2] is below 3.30. In the experiment on HaCaT [3], the Activity is on record as 74.3 mU/ml.
Turning to `Cn1c2ccccc2c(=O)c2c(O)cccc21`, in the experiment on HaCaT [1], the pIC50 is below 4.30.
The same measure, in the same setting: for `COc1cccc2c1c(=O)c1ccccc1n2C` the value was below 4.30.
Same read-out and setting: for `CCn1c2ccccc2c(=O)c2c(O)cccc21` the value was below 4.30; for `CCCn1c2ccccc2c(=O)c2c(O)cccc21`, below 4.30.
Same read-out and setting: for `CCCn1c2ccccc2c(=O)c2c(O)cc(O)cc21` the value was below 4.30.
Take `Cn1c2ccccc2c(=O)c2ccccc21`: the negative-log IC50 (pIC50) in the experiment on HaCaT [1] is 4.41.
Still for that read-out and setting: for `Cc1cccc2c1c(=O)c1c(O)cc(O)cc1n2C` the value was below 4.30.
`COc1ccc(CCn2c3ccccc3c(=O)c3c(O)cccc32)cc1`: the negative-log IC50 (pIC50) with HaCaT [1] was 5.20. For the same compound, in experiment [2], the negative-log EC50 (pEC50) was below 3.30. Besides, in the experiment with HaCaT [3], the Activity amounted to 74.6 mU/ml.
As to `COc1ccc(CCn2c3ccccc3c(=O)c3c(O)cccc32)cc1OC`, the pIC50 with HaCaT [1] was 5.15. For the same compound, in experiment [2], the negative logarithm of the EC50 (pEC50) was below 3.30.
Regarding `COc1cc(CCn2c3ccccc3c(=O)c3c(O)cccc32)cc(OC)c1OC`, in the experiment with HaCaT [1], the pIC50 was 4.34.
Same read-out and setting: for `O=c1c2ccccc2n(CCCc2ccccc2)c2cccc(O)c12` the value was below 4.30; for `O=c1c2ccccc2n(CCCCc2ccccc2)c2cccc(O)c12`, below 4.30.
With `CCOc1cc(O)c2c(=O)c3ccccc3n(CC)c2c1`, in the experiment with HaCaT [1], the pIC50 is below 4.30.
With `O=c1c2ccccc2n(Cc2ccccc2)c2cc(O)cc(O)c12`, the pIC50 with HaCaT [1] was 5.43. The negative-log EC50 (pEC50) in experiment [2] was below 3.30. Moreover, in the experiment on HaCaT [3], the Activity is 76.8 mU/ml.
Consider `O=c1c2ccccc2n(Cc2ccccc2)c2cc(OCc3ccccc3)cc(O)c12`, for which the pIC50 in the experiment with HaCaT [1] was below 4.30.
Still for that read-out and setting: for `O=c1c2ccccc2n(CCCc2ccccc2)c2cc(O)cc(O)c12` the value was 4.39.
As for `COc1ccc(Cn2c3ccccc3c(=O)c3ccccc32)cc1OC`, in the experiment with HaCaT [1], the negative logarithm of the IC50 (pIC50) was below 4.30. For the same compound, the negative logarithm of the EC50 (pEC50) in experiment [2] is below 3.30.
For the compound `CC(=O)CC(=O)n1c2ccccc2c(=O)c2ccccc21`, the pIC50 in the experiment on HaCaT [1] is 4.56.
Take `CC(=O)CC(=O)n1c2ccccc2c(=O)c2c(O)cccc21`: in the experiment on HaCaT [1], the pIC50 was 5.48. Further, the pEC50 in experiment [2] is below 3.30. In addition, in the experiment with HaCaT [3], the Activity was found to be 74 mU/ml.
On the same counts, the results for `O=c1c2ccccc2n(Cc2ccccc2)c2cccc(O)c12` are 5.60, below 3.30 and 74.9 mU/ml.
In the case of `O=c1c2ccccc2n(Cc2ccccc2)c2cccc(OCc3ccccc3)c12`, in the experiment with HaCaT [1], the pIC50 is 5.12. Further, the negative logarithm of the EC50 (pEC50) in experiment [2] is below 3.30. The Activity in the experiment with HaCaT [3] is given as 72.1 mU/ml.
With `O=c1c2ccccc2n(Cc2ccccc2)c2ccc(Cc3ccccc3)c(O)c12`, the pIC50 in the experiment with HaCaT [1] is 4.89.
On to `O=c1c2ccccc2n(Cc2ccc([N+](=O)[O-])cc2)c2cccc(O)c12`, for which, in the experiment with HaCaT [1], the pIC50 is 5.74. The Activity in the experiment on HaCaT [4] is given as 86.7 mU/ml. Besides, the negative-log EC50 (pEC50) in experiment [2] was below 3.30.
With `O=c1c2ccccc2n(CCc2ccccc2)c2cccc(O)c12`, the negative logarithm of the IC50 (pIC50) in the experiment on HaCaT [1] is 4.38.
On to `O=c1c2ccccc2n(CCc2ccc(O)cc2)c2cccc(O)c12`, for which the pIC50 in the experiment with HaCaT [1] is 4.70. For the same compound, the pEC50 in experiment [2] is below 3.30.
`O=c1c2ccccc2[nH]c2cc(O)cc(O)c12`: the negative-log EC50 (pEC50) in experiment [2] is below 3.30.
As for `O=c1c2ccccc2[nH]c2cccc(O)c12`, the pIC50 in the experiment with HaCaT [1] was below 4.30. For the same compound, the pEC50 in experiment [2] is below 3.30.
With `O=c1c2ccccc2n(Cc2ccccc2)c2ccccc12`, the negative logarithm of the IC50 (pIC50) in the experiment with HaCaT [1] is below 4.30.
Still for that read-out and setting: for `O=c1c2ccccc2[nH]c2ccccc12` [ACRIDONE] the value was below 4.30.
Take `COc1cc2c(c3c1c(=O)c1ccccc1n3C)C=CC(C)(C)O2` [ACRONINE]: the negative logarithm of the IC50 (pIC50) in the experiment on HaCaT [1] was 5.49. In experiment [2], the negative logarithm of the EC50 (pEC50) is below 3.30. Moreover, in the experiment with HaCaT [3], the Activity is listed as 70.4 mU/ml.
On to `O=C1c2c(O)cccc2Cc2cccc(O)c21` [ANTHRALIN], for which the Activity in the experiment with HaCaT [4] is on record as 122.8 mU/ml. Moreover, the negative logarithm of the EC50 (pEC50) in experiment [2] is 4.78.
